Source: publication PMC6235520 (Science Advances, 2018)
“And” between values parts separate entries of the source, which are not always exact repeats. Identical values can stand only once. Like-named read-outs stand apart in the source and are kept apart here.

Columns and labels:
KCNQ1 = settings: cited from earlier work
hERG = settings: cited from earlier work
[1] = Pharmacokinetics in rats fed Mallotus philippensis extract; settings: equates to 2 μg/ml
KCNQ1-KCNE3 = assay: Two-electrode voltage clamp of KCNQ1-KCNE3 in Xenopus oocytes; assay type: cell-based, human; settings: 30 μM, across the voltage range studied
How it was run: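 Human KCNQ1 and KCNE3 cRNAs were injected into defolliculated stage V–VI oocytes (α-subunit cRNA 10 ng total per oocyte) and held 2–5 days at 16°C in Barth's with penicillin/streptomycin. Room-temperature TEVC used bath 96 mM NaCl, 4 mM KCl, 1 mM MgCl2, 1 mM CaCl2, 10 mM Hepes pH 7.6. Test compound was perfused 3 min at 1 ml/min. Prepulses were −80 to +40 mV in 20-mV steps, with tails at −30 mV; n = 8.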

KCNQ1-KCNE4 = assay: Two-electrode voltage clamp of KCNQ1-KCNE4 in Xenopus oocytes; assay type: cell-based, human; settings: 30 μM
How it was run: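 Oocytes (stage V–VI, defolliculated) were co-injected with human KCNQ1 and KCNE4 cRNAs (α-subunit 10 ng total) and kept 2–5 days at 16°C. TEVC was run at room temperature in 4 mM KCl/96 mM NaCl Hepes bath, pH 7.6, after 3-min gravity perfusion of 30 μM test compound. Raw tail currents at −30 mV followed prepulses from −80 to +40 mV; n = 5.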

KCNQ1-R243A/KCNE1 = assay: Two-electrode voltage clamp of KCNQ1-R243A/KCNE1 in Xenopus oocytes; assay type: cell-based, human; settings: MTX 10 μM; CPT1 100 µM
How it was run: (§1)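 Mutant channels were made by site-directed mutagenesis and expressed from human cRNA (α-subunit 10 ng per oocyte) in stage V–VI oocytes for 2–5 days at 16°C. Room-temperature TEVC used a pH 7.6 Hepes-buffered bath with 4 mM KCl. Compound was perfused for 3 min, then currents were recorded at −80 to +40 mV in 20-mV steps. Fold current augmentation was plotted against voltage.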

KCNQ2/3 channels = settings: cited from earlier work
BK = settings: cited from earlier work
[2] = cited from earlier work
human KCNQ1 = human KCNQ1 (Homo sapiens, UniProt P51787); assay: Two-electrode voltage clamp of KCNQ1 expressed in Xenopus laevis oocytes; assay type: cell-based; settings: for negative shift in the voltage dependence of KCNQ1 activation: 100 μM compound; for effect on KCNQ1 gating kinetics (activation and deactivation rates): MTX 30 µM, CPT1 100 µM
human KCNQ1, sequence (P51787 whole entry): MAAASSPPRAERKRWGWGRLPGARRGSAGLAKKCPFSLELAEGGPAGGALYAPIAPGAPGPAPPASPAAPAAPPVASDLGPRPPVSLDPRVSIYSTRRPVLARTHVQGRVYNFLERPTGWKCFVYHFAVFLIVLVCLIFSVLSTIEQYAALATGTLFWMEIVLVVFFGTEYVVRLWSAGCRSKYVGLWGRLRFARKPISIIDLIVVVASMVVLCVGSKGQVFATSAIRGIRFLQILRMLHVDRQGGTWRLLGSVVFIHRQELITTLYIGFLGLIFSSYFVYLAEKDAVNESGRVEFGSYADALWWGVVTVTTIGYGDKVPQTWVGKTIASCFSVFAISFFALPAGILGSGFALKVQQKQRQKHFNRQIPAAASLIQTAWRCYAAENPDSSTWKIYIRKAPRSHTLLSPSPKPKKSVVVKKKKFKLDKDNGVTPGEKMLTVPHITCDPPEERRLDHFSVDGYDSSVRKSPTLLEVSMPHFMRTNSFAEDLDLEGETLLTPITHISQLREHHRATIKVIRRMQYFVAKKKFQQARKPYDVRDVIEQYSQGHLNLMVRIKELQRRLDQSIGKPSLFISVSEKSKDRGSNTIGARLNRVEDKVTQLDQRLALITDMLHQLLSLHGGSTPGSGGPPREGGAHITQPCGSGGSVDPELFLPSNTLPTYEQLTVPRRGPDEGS

KCNQ1-R243A = assay: Two-electrode voltage clamp of KCNQ1-R243A mutant in Xenopus oocytes; assay type: cell-based, human; settings: MTX 10 μM; CPT1 100 µM
How it was run: as §1

KCNQ2/KCNQ3-R242A = assay: Two-electrode voltage clamp of KCNQ2/KCNQ3-R242A in Xenopus oocytes; assay type: cell-based, human; settings: compared with KCNQ2-R213A/KCNQ3 and wild type
KCNQ2-R213A/KCNQ3-R242A = assay: Two-electrode voltage clamp of KCNQ2-R213A/KCNQ3-R242A; assay type: cell-based, human
KCNQ2-R213A/KCNQ3 = assay: Two-electrode voltage clamp of KCNQ2-R213A/KCNQ3 in Xenopus oocytes; assay type: cell-based, human; settings: at a given voltage
KCNQ1-KCNE1 = KCNQ1-KCNE1 (Homo sapiens, UniProt P51787); assay: Two-electrode voltage clamp of KCNQ1-KCNE1 in Xenopus oocytes; assay type: cell-based
KCNQ1-KCNE1, sequence (P51787 whole entry): as above

[3] = rats fed Mallotus philippensis extract; cited from earlier work

SMILES: CC(=O)c1c(O)c(C)c(O)c(Cc2c(O)c3c(c(C(=O)/C=C/c4ccccc4)c2O)OC(C)(C)C=C3)c1O [MTX, mallotoxin]
- effect on KCNQ1 potassium channel (KCNQ1): activate
- effect on hERG potassium channel (hERG): activate
- plasma level converted to molar concentration [1]: 4 µM
- effect on KCNQ1-KCNE3 channels (KCNQ1-KCNE3): moderately inhibited
- effect on KCNQ1-KCNE4 activity (KCNQ1-KCNE4): minor augmentation
- sensitivity of KCNQ1-R243A/KCNE1 complexes to compound (KCNQ1-R243A/KCNE1): completely insensitive
- effect on KCNQ2/3 channels (KCNQ2/3 channels): activates
- effect on BK potassium channel (BK): activate
- toxicity [2]: toxic in large doses
- shift in KCNQ1 activation voltage dependence (human KCNQ1; 30 μM MTX): −27 mV
- effect on KCNQ1 current in presence of UCL2077 (human KCNQ1; 30 μM MTX, UCL2077 10 μM, hyperpolarized voltages): still augmented
- rescue of KCNQ1 from inhibition by UCL2077 (human KCNQ1; 30 μM MTX, UCL2077 10 μM, positive voltages): ineffective
- negative shift in the voltage dependence of KCNQ1 activation (human KCNQ1): −27 mV
- MTX effects on KCNQ1 in high extracellular K+ (human KCNQ1; 50 mM extracellular K+, 10 µM MTX): preserved
- EC50 (human KCNQ1; EC50 (dose response) for the ΔV0.5 activation of KCNQ1): 9.4 ± 0.1 µM
- EC50 (human KCNQ1; KCNQ1 activation EC50, at −40 mV): 9.9 µM and 10 µM
- effect on KCNQ1 gating kinetics (activation and deactivation rates) (human KCNQ1): speeded KCNQ1 activation and slowed its deactivation
- KCNQ1 current fold increase (human KCNQ1; at −40 mV, 30 μM): 5.4 fold
- sensitivity of KCNQ1-R243A to compound (KCNQ1-R243A): completely insensitive
- efficacy of MTX on KCNQ2/KCNQ3-R242A channels (KCNQ2/KCNQ3-R242A): even more efficacious
- sensitivity of RA-RA KCNQ2/3 channels to MTX (KCNQ2-R213A/KCNQ3-R242A): insensitive
- MTX-induced shift in the V0.5 of activation versus wild-type KCNQ2/3 (KCNQ2-R213A/KCNQ3): slightly greater
- EC50 (KCNQ1-KCNE1): 27.9 ± 0.3 µM
- shift of V0.5 of activation of KCNQ1-KCNE1 (KCNQ1-KCNE1; 30 μM MTX): −45 mV
- effect on KCNQ1-KCNE1 currents (KCNQ1-KCNE1; 30 μM, across the voltage range tested): strongly augmented
- oral bioavailability [3]: > 20%
- plasma concentrations [3]: > 2000 ng/mL

SMILES: CCC1=C(O)C(=O)CC1 [CPT1, 3-ethyl-2-hydroxy-2-cyclopenten-1-one]
- sensitivity of KCNQ1-R243A/KCNE1 complexes to compound (KCNQ1-R243A/KCNE1): eliminated
- EC50 (human KCNQ1): 0.1 µM
- negative shift in the voltage dependence of KCNQ1 activation (human KCNQ1): −5 mV
- potency on KCNQ1 relative to MTX (human KCNQ1; CPT1 versus MTX): 100 fold
- effect on KCNQ1 gating kinetics (activation and deactivation rates) (human KCNQ1): statistically significant speeding of activation and slowing of deactivation
- KCNQ1 current fold increase (human KCNQ1; at −60 mV, 100 μM): 2.7 fold
- sensitivity of KCNQ1-R243A to compound (KCNQ1-R243A): eliminated
